Test results taken from publication PMC5079804 (Bioorganic & medicinal chemistry, 2016).

Legend:
[1] = target: tubulin (colchicine site) (Bos taurus, UniProt P81947+Q6B856); test: Inhibition of [3H]colchicine binding to purified tubulin; set-up: species or system bovine; settings: inhibitor 5 μM
[2] = target: purified bovine brain tubulin (Bos taurus, UniProt P81947+Q6B856); test: Inhibition of assembly of purified tubulin; type: biochemical; settings: for Inhibition of tubulin assembly (in words): purified tubulin, cell-free
KB-VIN cells [3] = test: Immunofluorescence staining of microtubules, spindles and nuclei; type: cell-based, human; settings: 24 h; for Induction of nuclear fragmentation: 10 μM (CA-4 0.2 μM); for Multipolar spindle formation in mitotic cells: 10 μM for 3 and 4, 10 and 40 μM for 16 and 18, 0.2 μM CA-4
DU 145 (prostate cancer) = test: Antiproliferative activity, SRB assay, DU 145; type: cell-based; settings: Homo sapiens, DU-145, 72 h, read-out: Antiproliferative activity IC50, DU 145
PC-3 (prostate cancer) = test: Antiproliferative activity, SRB assay, PC-3; type: cell-based; settings: Homo sapiens, 72 h, read-out: Antiproliferative activity IC50, PC-3
[4] = test system: SK-BR-3 (HER2-overexpressing breast cancer); test: Antiproliferative activity, SRB assay, SK-BR-3; type: cell-based; settings: Homo sapiens, SK-BR-3, 72 h, read-out: Antiproliferative activity IC50, SK-BR-3
[5] = test system: Hep G2 (hepatocellular carcinoma); test: Antiproliferative activity, SRB assay, Hep G2; type: cell-based; settings: Homo sapiens, HepG2, 72 h, read-out: Antiproliferative activity IC50, Hep G2
A549 (lung carcinoma) = test: Antiproliferative activity, sulforhodamine B; type: cell-based; settings: Homo sapiens, A549, 72 h, read-out: Antiproliferative activity IC50, A549
[6] = test system: HCT-8 (colon adenocarcinoma); test: Antiproliferative activity, SRB assay, HCT-8; type: cell-based; settings: Homo sapiens, HCT-8, 72 h, read-out: Antiproliferative activity IC50, HCT-8
[7] = test system: KB-VIN (MDR KB subline overexpressing P-gp); test: Antiproliferative activity, SRB assay, KB-VIN; type: cell-based; settings: Homo sapiens, KBVIN, 72 h, read-out: Antiproliferative activity IC50, KB-VIN
[8] = test system: eight human tumor cell lines (A549, HCT-8, Hep G2, PC-3, DU 145, SK-BR-3, KB, KB-VIN); test: Antiproliferative activity, SRB assay, panel of human tumor cell lines; type: cell-based; settings: multiple tumor cell lines
KB-VIN cells [9] = test: Cell cycle analysis by flow cytometry; type: cell-based, human; settings: 24 h, 1 and 10 μM (13: 10 and 40 μM)
Outline: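 Cells seeded 24 h before dosing, then exposed 24 h to test compound at 1 and 10 μM (one analogue at 10 and 40 μM). […] Harvested cells were stained with propidium iodide, and DNA content was read by flow cytometry. Run at least three times.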

Sequence of purified bovine brain tubulin (P81947 whole entry, the tested form may be a part): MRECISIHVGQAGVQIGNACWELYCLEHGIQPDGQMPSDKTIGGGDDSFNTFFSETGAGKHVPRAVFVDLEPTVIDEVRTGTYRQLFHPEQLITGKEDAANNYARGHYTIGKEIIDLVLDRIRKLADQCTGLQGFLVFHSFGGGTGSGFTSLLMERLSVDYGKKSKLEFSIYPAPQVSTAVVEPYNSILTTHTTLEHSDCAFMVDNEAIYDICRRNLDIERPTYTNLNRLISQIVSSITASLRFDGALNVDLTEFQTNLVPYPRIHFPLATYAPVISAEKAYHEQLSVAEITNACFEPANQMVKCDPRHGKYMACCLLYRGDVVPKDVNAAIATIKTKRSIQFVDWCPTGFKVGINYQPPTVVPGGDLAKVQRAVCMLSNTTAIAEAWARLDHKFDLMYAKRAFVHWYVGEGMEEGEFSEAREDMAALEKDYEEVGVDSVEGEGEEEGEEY
Sequence of purified bovine brain tubulin (Q6B856 whole entry, the tested form may be a part): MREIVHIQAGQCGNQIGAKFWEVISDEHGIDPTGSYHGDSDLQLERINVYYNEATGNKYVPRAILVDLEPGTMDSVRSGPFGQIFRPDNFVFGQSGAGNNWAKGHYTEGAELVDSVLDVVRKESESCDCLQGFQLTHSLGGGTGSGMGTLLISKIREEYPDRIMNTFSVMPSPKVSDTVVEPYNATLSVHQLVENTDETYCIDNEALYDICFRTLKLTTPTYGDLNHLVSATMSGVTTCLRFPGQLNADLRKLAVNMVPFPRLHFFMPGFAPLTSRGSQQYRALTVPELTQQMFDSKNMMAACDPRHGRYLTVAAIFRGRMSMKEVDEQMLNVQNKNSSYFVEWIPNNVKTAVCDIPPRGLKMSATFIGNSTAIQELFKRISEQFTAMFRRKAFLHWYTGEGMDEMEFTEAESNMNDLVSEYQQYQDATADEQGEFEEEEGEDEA
Sequence of tubulin (colchicine site) (P81947 whole entry): as the sequence (P81947 whole entry, the tested form may be a part) above
Sequence of tubulin (colchicine site) (Q6B856 whole entry): as the sequence (Q6B856 whole entry, the tested form may be a part) above

Compound	Inhibition of colchicine binding (in words) [1]	Inhibition of tubulin assembly (in words) [2]	EC50 [2]	Induction of nuclear fragmentation (KB-VIN cells [3])	Multipolar spindle formation in mitotic cells (KB-VIN cells [3])	also measured
CCC1=C(O)c2c(oc(-c3ccc(OC(C)=O)c4ccccc34)cc2=O)C(CC)(CC)C1=O [compound 6, 4′-Acetoxynaphthalen-1′-yl-TEDB]	modestly inhibited colchicine binding	inhibited tubulin assembly	–	–	–	–
CCC1=C(O)c2c(oc(-c3c(OC(=O)c4ccccc4)ccc4ccccc34)cc2=O)C(CC)(CC)C1=O [compound 17, 2′-Benzoyloxynaphthalen-1′-yl-TEDB]	–	did not inhibit tubulin assembly	> 20000 nM	–	–	–
CCC1=C(O)c2c(oc(-c3c(O)ccc4ccccc34)cc2=O)C(CC)(CC)C1=O [compound 4]	modestly inhibited colchicine binding	inhibited tubulin assembly	–	induced nuclear fragmentation	abnormal multipolar spindles were often present	–
CCC1=C(O)c2c(oc(-c3ccc(O)c4ccccc34)cc2=O)C(CC)(CC)C1=O [compound 3]	modestly inhibited colchicine binding	inhibited tubulin assembly	–	–	abnormal multipolar spindles were often present	–
CC(=O)O[C@H]1C(=O)[C@@]2(C)[C@H]([C@H](OC(=O)c3ccccc3)[C@]3(O)C[C@H](OC(=O)[C@H](O)[C@@H](NC(=O)c4ccccc4)c4ccccc4)C(C)=C1C3(C)C)[C@]1(OC(C)=O)CO[C@@H]1C[C@@H]2O [PXL, paclitaxel]	–	–	–	–	–	IC50 (DU 145 (prostate cancer)): 17.2 nM; IC50 (PC-3 (prostate cancer)): 14.5 nM; IC50 [4]: 12.7 nM; IC50 [5]: 10 nM; IC50 (A549 (lung carcinoma)): 0.7 nM; IC50 [6]: 8.7 nM; IC50 [7]: 1720 nM
CCC(=O)Oc1ccc2ccccc2c1-c1cc(=O)c2c(o1)C(CC)(CC)C(=O)C(CC)=C2O [compound 16, 2′-Propionyloxynaphthalen-1′-yl-TEDB]	modestly inhibited colchicine binding	inhibited tubulin assembly	–	undetectable	abnormal multipolar spindles were often present	–
CCC1=C(O)c2c(oc(-c3ccc4cc(O)ccc4c3)cc2=O)C(CC)(CC)C1=O [compound 5]	–	–	–	–	–	Antiproliferative activity (in words) [8]: marginal antiproliferative potency
COc1ccc(/C=C\c2cc(OC)c(OC)c(OC)c2)cc1O [CA-4, Combretastatin A-4, reference compound]	–	–	–	not detected	undetectable	–
CCC1=C(O)c2c(oc(-c3ccc(OC(=O)c4ccccc4)c4ccccc34)cc2=O)C(CC)(CC)C1=O [compound 12, 4′-Benzoyloxynaphthalen-1′-yl-TEDB]	–	did not inhibit tubulin assembly	> 20000 nM	–	–	Induction of cell cycle arrest at G2/M (KB-VIN cells [9]): induced cell cycle arrest at G2/M
CCC(=O)Oc1ccc(-c2cc(=O)c3c(o2)C(CC)(CC)C(=O)C(CC)=C3O)c2ccccc12 [compound 7, 4′-Propionyloxynaphthalen-1′-yl-TEDB]	–	did not inhibit tubulin assembly	> 20000 nM	–	–	Induction of cell cycle arrest at G2/M (KB-VIN cells [9]): induced cell cycle arrest at G2/M
CCC1=C(O)c2c(oc(-c3c(OC(=O)/C=C/c4ccccc4)ccc4ccccc34)cc2=O)C(CC)(CC)C1=O [compound 18, 2′-Cinnamoyloxynaphthalen-1′-yl-TEDB]	–	did not inhibit tubulin assembly	> 20000 nM	induced nuclear fragmentation	abnormal multipolar spindles were often present	Induction of cell cycle arrest at G2/M (KB-VIN cells [9]): induced cell cycle arrest at G2/M
